Screening results as filed in PubChem BioAssay.
TCR-CD3 inh: blocks the human TCR-CD3 interaction; AID 651800; inhibition, % at 9.4 µM; 360,000 compounds, 0.37% hits; TAMRA-labeled TCR probe fluorescence, biochemical; in the data active = inhibition above about 19%;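 note: recombinant mutant TCR 2C K166C tagged with TAMRA read by polarization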
SIAE primary: inhibitors of human sialic acid acetylesterase SIAE. Q9HAT2. SIAE FP-Rh probe binding, fluorescence polarization. inhibition, % at 9.66 µM. 370,000 compounds, 0.69% hits. AID 1053197;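 active = inhibition above a cutoff: mean of compounds within the control limits plus 3 SD of those, cut at about 17% in these data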
HTRA1 inhibitor: inhibitors of human serine peptidase HTRA1. Q92743. recombinant HTRA1, FP-rhodamine activity-based probe, fluorescence polarization. inhibition, % at 5.96 µM. 340,000 compounds, 0.5% hits. AID 504803; in the data active = inhibition above about 36%
mABHD4 FP: inhibits mouse alpha/beta hydrolase domain 4; 370,000 compounds, 0.54% hits; inhibition, % at 8.92 µM; purified mABHD4, FP-Rh probe fluorescence polarization; Q8VD66;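 active = inhibition exceeding the mean over every tested compound plus 3 SD, cut at about 30% in these data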
Target sequence (Q8VD66 whole entry, looked up, the tested form may be a part): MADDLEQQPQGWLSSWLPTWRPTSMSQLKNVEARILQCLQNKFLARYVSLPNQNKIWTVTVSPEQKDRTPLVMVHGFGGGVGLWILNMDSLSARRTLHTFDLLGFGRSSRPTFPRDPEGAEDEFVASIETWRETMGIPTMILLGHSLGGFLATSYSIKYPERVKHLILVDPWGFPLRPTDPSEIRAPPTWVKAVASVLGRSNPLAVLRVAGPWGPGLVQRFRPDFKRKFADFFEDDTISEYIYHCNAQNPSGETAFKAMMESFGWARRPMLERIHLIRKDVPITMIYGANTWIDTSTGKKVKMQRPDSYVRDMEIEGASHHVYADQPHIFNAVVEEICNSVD
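System: mouse ABHD4 enzyme, wild type / Medium: HEPES pH 7.0, NaCl, Pluronic buffer / Reagent: FP-Rh activity-based fluorescent probe / Control set: S159A mutant high control, sample median low control / Detection: fluorescence polarization with parallel and perpendicular emission, 525/598 nm / Schedule: 45 min + 60 min at 25 °C / Compound dosing: 8.92 µM, single dose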
ATG4B inhibitor: inhibitors of human ATG4B cysteine protease; AID 504462; Q9Y4P1; inhibition, % at 8.33 µM; ATG4B cleavage of LC3-PLA2, NBD-HPC fluorescence, 1 h; 340,000 compounds, 0.51% hits; in the data active = inhibition above about 40%
PRMT1 inh: inhibitors of human PRMT1 | Q99873 | recombinant PRMT1, activity-based probe fluorescence polarization | inhibition, % at 2.79 µM | 370,000 compounds, 1.3% hits;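 active = inhibition above about 21% made by adding two undisclosed values, limit read from the data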
PRMT1 confirm: confirmation of human PRMT1 inhibitors; shares compounds with PRMT1 inh; recombinant His-PRMT1, activity-based probe fluorescence polarization; inhibition, % at 2.79 µM; 3,300 compounds, 42% hits; AID 687036;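 active = mean inhibition across replicates above the hit cutoff derived for the earlier primary screen, cut at about 22% in these data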
Of the large screens only hits and unclear results are named; the others gave an inactive call (follow-up assays come after a bar, where shown). An excerpt weighted towards active compounds, which were near 2.9% of everything screened.

Cc1cccc(OCC(=O)Nc2cc(S(=O)(=O)N3CCOCC3)ccc2N2CCCC2)c1C	none
O=C(NCc1ccc2c(c1)OCO2)c1nc(S(=O)(=O)Cc2ccccc2)ncc1Cl	PRMT1 inh 25 | PRMT1 confirm inactive
CC(=NNC(=S)N1CC2CCC(CC2)C1)c1ccncn1	PRMT1 inh 27 | PRMT1 confirm inactive
O=C(CNS(=O)(=O)c1ccccc1)N1CCN(c2ncccn2)CC1	none (no result: TCR-CD3 inh, HTRA1 inhibitor, ATG4B inhibitor)
CCCCNC(=O)C[C@H]1C[C@@]2(C(=O)OC)C(=C[C@H](C(C)C)O[C@@H]2C2CC2)N(Cc2ccco2)C1=O	none (no result: TCR-CD3 inh, HTRA1 inhibitor, ATG4B inhibitor)
COCCNC(=O)c1cc(-c2ccccc2)sc1N	PRMT1 inh 32 (no result: HTRA1 inhibitor, ATG4B inhibitor) | PRMT1 confirm inactive
C/C(=N/NC(=O)Cc1cccs1)c1cccc([N+](=O)[O-])c1	none (no result: TCR-CD3 inh, HTRA1 inhibitor, ATG4B inhibitor)
O=C(OCC#CCSc1nnc(-c2cccc3ccccc23)o1)c1cc(F)c(F)c(F)c1	none (no result: TCR-CD3 inh, HTRA1 inhibitor, ATG4B inhibitor)
COC(=O)[C@]12C[C@H](CC(=O)NCCCCc3ccccc3)C(=O)N(CCc3ccc(OC)c(OC)c3)C1=C[C@H](C(C)(C)C)O[C@@H]2C	none (no result: TCR-CD3 inh, HTRA1 inhibitor, ATG4B inhibitor)
Cn1ccc2c(-c3cccnc3)cc3c(c21)C1CCC3C1 (configuration not stated)	none (no result: HTRA1 inhibitor, ATG4B inhibitor)
Cc1ccc(-n2c(CCC(=O)O)ccc2-c2cccs2)cc1C	PRMT1 inh 32.0 | PRMT1 confirm inactive
O=C(O)CSc1ncccn1	none
O=C(CSc1nccn(-c2ccc(F)c(Cl)c2)c1=O)NC1CCCC1	PRMT1 inh 32 | PRMT1 confirm 39
COc1ccccc1-n1c(SC)nc(O)cc1=O	PRMT1 inh 25 | PRMT1 confirm inactive
COc1ccc(-n2c(COc3ccc(Cl)cc3Cl)n[nH]c2=S)cc1	PRMT1 inh 27.3 (no result: ATG4B inhibitor) | PRMT1 confirm inactive
Cc1nnc(SCC2=C(C(=O)O)N3C(=O)C(NC(=O)COc4ccc(F)cc4)C3SC2)s1 (configuration not stated)	PRMT1 inh 31 | PRMT1 confirm 23
NC(=O)c1c(NC(=O)C2CCCO2)sc2c1CCCCC2 (configuration not stated)	PRMT1 inh 28 | PRMT1 confirm inactive
O=C(CSC1=NCCN1)Nc1cccc(C(F)(F)F)c1	PRMT1 inh 52 | PRMT1 confirm 35
Cn1ccnc1SCC(=O)Nc1cccc(C(F)(F)F)c1	none
O=C(CCN1CCCC1Cc1ccccc1)c1ccc2c(c1)OCCO2 (configuration not stated)	PRMT1 inh 37 | PRMT1 confirm 40
Cc1cc(C)c(Nc2n[nH]c(=S)s2)cc1C	PRMT1 inh 47 (no result: ATG4B inhibitor) | PRMT1 confirm 23
COC(=O)C1=C(C)N(Cc2ccccc2C(F)(F)F)C(=NCC2CC2)NC1c1ccc(F)cc1 (configuration not stated)	none (no result: HTRA1 inhibitor, ATG4B inhibitor)
CCCCc1ccc(NC(=S)Nc2cccnc2)cc1	none
Cc1nc2cc3ccccc3cc2s1	none
c1coc(-c2cc3nc(NC4CCCCC4)ccn3n2)c1	PRMT1 inh 29 (no result: HTRA1 inhibitor, ATG4B inhibitor) | PRMT1 confirm inactive
CN(C)S(=O)(=O)c1cccc(N=C2NN=C(c3ccccc3)CS2)c1	PRMT1 inh 54 (no result: HTRA1 inhibitor) | PRMT1 confirm 39
CC(C)(C)c1csc(NC(=O)Cn2cnc3ccccc3c2=O)n1	PRMT1 inh 29 | PRMT1 confirm inactive
CN(C)CCN(C)Cc1c2ccccc2c(CN(C)CCN(C)C)c2ccccc12	PRMT1 inh 31 | PRMT1 confirm inactive
COC(=O)C1CSC2c3ccccc3C(=O)N12 (configuration not stated)	PRMT1 inh 32.1 | PRMT1 confirm inactive
c1ccc(Cn2c(SCC3CCC3)nnc2-c2cccnc2)cc1	none (no result: TCR-CD3 inh, HTRA1 inhibitor, ATG4B inhibitor)
Cc1ccc(-n2c(SCc3cccc(F)c3)nnc2-c2cccc(C)c2)cc1	none (no result: TCR-CD3 inh, HTRA1 inhibitor, ATG4B inhibitor)
CN1/C(=C\C(=O)c2cccnc2)Sc2ccccc21	PRMT1 inh 31.4 | PRMT1 confirm inactive
O=C1C(=C2CCCCC2)SC(=S)N1Cc1ccco1	PRMT1 inh 44 | PRMT1 confirm 39
O=C1c2ccccc2[C@@H]2Cc3csc[n+]3[C@H]12	PRMT1 inh 85 (no result: HTRA1 inhibitor, ATG4B inhibitor) | PRMT1 confirm 83
